Measured values: ChEMBL document CHEMBL5126501, “Therapeutic potential for coxibs-nitric oxide releasing hybrids in cystic fibrosis” (Eur J Med Chem, 2021)

Tests used:
[1] = target: T1, Prostaglandin G/H synthase 2 (Homo sapiens) (UniProt P35354); assay: Inhibition of human recombinant COX-2 assessed as […] production at 10 uM using arachidonic acid as substrate preincubated for 10 mins followed by substrate addition and measured after 2 mins by enzyme immunoassay relative to control; details: time 12.0 min
T1 sequence (whole entry): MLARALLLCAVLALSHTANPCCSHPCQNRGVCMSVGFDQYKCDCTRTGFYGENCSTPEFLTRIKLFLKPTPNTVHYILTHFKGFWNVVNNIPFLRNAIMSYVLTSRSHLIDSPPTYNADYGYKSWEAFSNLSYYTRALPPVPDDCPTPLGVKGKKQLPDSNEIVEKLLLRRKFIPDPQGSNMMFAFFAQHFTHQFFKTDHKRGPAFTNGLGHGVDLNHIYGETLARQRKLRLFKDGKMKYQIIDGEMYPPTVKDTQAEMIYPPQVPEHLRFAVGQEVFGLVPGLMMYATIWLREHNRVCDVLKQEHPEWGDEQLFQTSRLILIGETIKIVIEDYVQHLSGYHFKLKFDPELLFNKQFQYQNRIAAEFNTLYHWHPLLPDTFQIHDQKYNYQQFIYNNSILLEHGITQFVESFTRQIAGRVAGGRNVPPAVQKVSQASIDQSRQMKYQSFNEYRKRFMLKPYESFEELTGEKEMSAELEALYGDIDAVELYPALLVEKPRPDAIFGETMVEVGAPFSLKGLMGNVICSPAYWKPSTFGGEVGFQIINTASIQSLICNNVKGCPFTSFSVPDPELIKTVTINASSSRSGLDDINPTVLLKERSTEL
Procedure, shortened: (§1)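 PGE2 production was measured with test compound and compared with control samples to give % inhibition. Values are means of n = 3 experiments. IC50 was obtained by fitting a sigmoidal dose–response equation with variable slope.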

Liver [2] = assay: NO releasing activity in rat liver homogenate assessed as nitrite formation measured after 120 mins; assay type: ADME, tissue-based; details: tissue homogenate, 2 h
Procedure, shortened: (§2)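 Compounds were incubated in rat liver homogenate. Inorganic nitrite and nitrate, the stable NO metabolites, were quantified over time, with the reading taken at 120 min of incubation.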

Liver [3] = assay: NO releasing activity in rat liver homogenate assessed as nitrate formation measured after 120 mins; assay type: ADME, tissue-based; details: tissue homogenate, 2 h; procedure, shortened: as §2
Mus musculus [4] = assay: Analgesic activity against acetic acid induced mouse model assessed as reduction in writhing at 20 mg/kg, po by abdominal constriction test; assay type: functional; parameters: scale not given: the % may be the effect or the level left
Procedure, shortened: (§3)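 Mice were dosed orally, with carboxymethylcellulose (CMC) as vehicle, 30 min before an acetic acid (0.6%) challenge. Abdominal constrictions (writhes) were counted. Values are means of at least seven mice, and percent writhing reduction is relative to vehicle-treated mice. Statistics were P<0.05 and P<0.01 versus vehicle.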

Mus musculus [5] = assay: Analgesic activity against acetic acid induced mouse model assessed as number of writhes at 10 mg/kg, po measured after 30 mins by abdominal constriction test; assay type: functional; details: 0.5 h; procedure, shortened: as §3
Mus musculus [6] = assay: Analgesic activity against acetic acid induced mouse model assessed as reduction in writhing at 10 mg/kg, po by abdominal constriction test; assay type: functional; parameters: scale not given: the % may be the effect or the level left; procedure, shortened: as §3
Aorta [7] = assay: Vasorelaxant activity in KCl induced normotensive Wistar rat endothelium-denuded aortic rings contraction assessed as decrease in contractile tone; assay type: functional, tissue-based
Procedure, shortened: (§4)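 Rat aortic rings were precontracted with KCl. Vasorelaxing efficacy (Emax) is the % reversal of the KCl-induced vasoconstriction. Potency is pIC50, the −log of the molar concentration giving 50% of Emax. ODQ was used to check for NO dependence.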

Mus musculus [8] = assay: Analgesic activity against acetic acid induced mouse model assessed as number of writhes at 5 mg/kg, po measured after 30 mins by abdominal constriction test; assay type: functional; details: 0.5 h
Mus musculus [9] = assay: Analgesic activity against acetic acid induced mouse model assessed as reduction in writhing at 40 mg/kg, po by abdominal constriction test; assay type: functional; parameters: scale not given: the % may be the effect or the level left; procedure, shortened: as §3
Mus musculus [10] = assay: Analgesic activity against acetic acid induced mouse model assessed as reduction in writhing at 5 mg/kg, po by abdominal constriction test; assay type: functional; parameters: scale not given: the % may be the effect or the level left
Mus musculus [11] = assay: Analgesic activity against acetic acid induced mouse model assessed as number of writhes at 40 mg/kg, po measured after 30 mins by abdominal constriction test; assay type: functional; details: 0.5 h; procedure, shortened: as §3
Mus musculus [12] = assay: Analgesic activity against acetic acid induced mouse model assessed as number of writhes at 20 mg/kg, po measured after 30 mins by abdominal constriction test; assay type: functional; details: 0.5 h; procedure, shortened: as §3
Aorta [13] = assay: Vasorelaxant activity in KCl induced normotensive Wistar rat endothelium-denuded aortic rings contraction assessed as maximal vasorelaxing response at 10 uM relative to control; assay type: functional; procedure, shortened: as §4
[14] = target: T2, Prostaglandin G/H synthase 1 (Ovis aries, UniProt P05979); assay: Inhibition of ovine COX-1 assessed as […] production using arachidonic acid as substrate preincubated for 10 mins followed by substrate addition and measured after 2 mins by enzyme immunoassay; procedure, shortened: as §1
T2 sequence (P05979 whole entry): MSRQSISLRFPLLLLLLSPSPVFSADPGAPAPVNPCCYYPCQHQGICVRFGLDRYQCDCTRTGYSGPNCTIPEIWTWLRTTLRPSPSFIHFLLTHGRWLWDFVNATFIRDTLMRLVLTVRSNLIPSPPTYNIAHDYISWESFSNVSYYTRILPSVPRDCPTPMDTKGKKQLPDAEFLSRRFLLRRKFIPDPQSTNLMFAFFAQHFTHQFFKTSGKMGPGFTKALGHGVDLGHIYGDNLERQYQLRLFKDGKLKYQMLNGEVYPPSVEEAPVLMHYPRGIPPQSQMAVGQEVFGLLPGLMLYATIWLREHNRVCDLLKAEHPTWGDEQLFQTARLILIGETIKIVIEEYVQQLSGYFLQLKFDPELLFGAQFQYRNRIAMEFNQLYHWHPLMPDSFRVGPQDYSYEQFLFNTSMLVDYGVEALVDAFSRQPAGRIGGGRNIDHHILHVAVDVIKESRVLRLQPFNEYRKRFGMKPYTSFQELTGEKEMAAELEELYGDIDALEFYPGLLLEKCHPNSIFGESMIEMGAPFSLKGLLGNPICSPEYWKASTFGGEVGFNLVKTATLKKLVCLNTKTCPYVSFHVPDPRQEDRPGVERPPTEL

Mus musculus [15] = assay: Analgesic activity against acetic acid induced mouse model assessed as reduction in writhing at 3 mg/kg, po by abdominal constriction test; assay type: functional; parameters: scale not given: the % may be the effect or the level left; procedure, shortened: as §3
Mus musculus [16] = assay: Analgesic activity against acetic acid induced mouse model assessed as reduction in writhing at 1 mg/kg, po by abdominal constriction test; assay type: functional; parameters: scale not given: the % may be the effect or the level left; procedure, shortened: as §3
Mus musculus [17] = assay: Analgesic activity against acetic acid induced mouse model assessed as number of writhes at 3 mg/kg, po measured after 30 mins by abdominal constriction test; assay type: functional; details: 0.5 h; procedure, shortened: as §3
Mus musculus [18] = assay: Analgesic activity against acetic acid induced mouse model assessed as number of writhes at 1 mg/kg, po measured after 30 mins by abdominal constriction test; assay type: functional; details: 0.5 h; procedure, shortened: as §3

inhibition [1] [%]	IC50 (Aorta [7]) [µM]	IC50 [14] [µM]	Structure (SMILES)	Activity (Mus musculus [5])	Activity (Mus musculus [6]) [%]	Emax at 10 µM (Aorta [13]) [%]	other results
15			Cc1c(CC(=O)NCCO)cc(-c2ccc(S(N)(=O)=O)cc2)n1-c1cccc(F)c1				
			COc1ccc2cc([C@H](C)C(=O)OCCCCO[N+](=O)[O-])ccc2c1 [NAPROXCINOD]				Activity (Liver [2]): 28 µM; Activity (Liver [3]): 340.1 µM
18			Cc1c(CC(=O)NCCO)cc(-c2ccc(S(N)(=O)=O)cc2)n1-c1ccc(F)cc1				
16	1.51	> 10	Cc1c(CC(=O)NCCO[N+](=O)[O-])cc(-c2ccc(S(N)(=O)=O)cc2)n1-c1ccc(F)cc1	18.5	44.9	74.9	Activity (Mus musculus [4]): 53%; Activity (Mus musculus [8]): 26.7; Activity (Mus musculus [9]): 50.3%; Activity (Mus musculus [10]): 20.5%; Activity (Mus musculus [11]): 16.7; Activity (Mus musculus [12]): 15.8
45	3.24	> 10	Cc1c(CC(=O)NCCO[N+](=O)[O-])cc(-c2ccc(S(N)(=O)=O)cc2)n1-c1cccc(F)c1	16.7	50.3	67.5	Activity (Mus musculus [15]): 42.3%; Activity (Mus musculus [16]): 35.1%; Activity (Mus musculus [17]): 19.4; Activity (Mus musculus [18]): 21.8
